ChEMBL document CHEMBL4602675, “The Marine Natural Product Manzamine A Inhibits Cervical Cancer by Targeting the SIX1 Protein” (J Nat Prod, 2020)
Calls of active or inactive are those of the source. The calls are words filed in the database; no cut-off is given here.

Tests used:
Ca-Ski [1] = test: Antiproliferative activity against human CaSki cells assessed as reduction in cell viability after 72 hrs by CellTiter-Glo assay; format: functional, cell-based
Summary of the method: (§1)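 ATP-based luminescent viability readout. Cells were grown in DMEM with 10% FBS, 2 mM L-glutamine and penicillin-streptomycin at 37 °C, 5% CO2. 2 × 10^4 cells/well were seeded, then exposed the next day to 0–40 μM for 24, 48 or 72 h. % viability = 100 × treated/control. IC50 was fitted from a sigmoid dose-response curve. Run at least three times in quadruplicate; mean ± SEM.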

HeLa [2] = test: Cell cycle arrest in human HeLa cells assessed as accumulation at Sub G1 phase at 4 uM after 72 hrs by propidium iodide staining based flow cytometric analysis (reference value: 3.5%); format: functional
Summary of the method: (§2)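 Cells in DMEM/10% FBS at 37 °C, 5% CO2 were given 4 μM for 24, 48 or 72 h, with DMSO as control. After trypsinization they were fixed in chilled 70% ethanol on ice for 30 min, treated with RNase A (1 mg/mL) for 30 min at room temperature, and stained with PI (20 μg/mL). At least 10 000 events were read by flow cytometry to give sub-G1, G0/G1, S and G2/M fractions; mean ± SEM.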

SiHa [3] = test: Antiproliferative activity against human SiHa cells assessed as reduction in cell viability after 48 hrs by CellTiter-Glo assay; format: functional, cell-based; summary of the method: as §1
Ca-Ski [4] = test: Cell cycle arrest in human CaSki cells assessed as increase in accumulation at G0/G1 phase at 4 uM incubated for 48 hrs by propidium iodide staining based flow cytometric analysis; format: functional; summary of the method: as §2
SiHa [5] = test: Cell cycle arrest in human SiHa cells assessed as accumulation at G2/M phase at 4 uM after 72 hrs by propidium iodide staining based flow cytometric analysis (reference value: 18%); format: functional
Summary of the method: (§3)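 Cells in DMEM with 10% FBS, 2 mM L-glutamine, pen-strep, 37 °C, 5% CO2; seeded and left overnight, then treated at 4 μM with DMSO as control. Harvested by trypsin at 24, 48 or 72 h, fixed in chilled 70% ethanol 30 min on ice, RNase A (1 mg/mL) 30 min at room temperature, PI (20 μg/mL). Flow cytometry, ≥10 000 events, G0/G1, S, G2/M fractions; mean ± SEM.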

Ca-Ski [6] = test: Induction of apoptosis in human CaSki cells assessed as early apoptotic cells at 4 uM after 24 hrs by Annexin V-FITC/PI double staining based flow cytometric analysis (reference value: 12.2%); format: functional
SiHa [7] = test: Cell cycle arrest in human SiHa cells assessed as accumulation at G2/M phase at 4 uM after 48 hrs by propidium iodide staining based flow cytometric analysis (reference value: 14.7%); format: functional; summary of the method: as §3
SiHa [8] = test: Induction of apoptosis in human SiHa cells assessed as late apoptotic cells at 4 uM after 48 hrs by Annexin V-FITC/PI double staining based flow cytometric analysis (reference value: 2.3%); format: functional
SiHa [9] = test: Induction of apoptosis in human SiHa cells assessed as early apoptotic cells at 4 uM after 48 hrs by Annexin V-FITC/PI double staining based flow cytometric analysis (reference value: 2.4%); format: functional
C-33-A [10] = test: Antiproliferative activity against human C33A cells assessed as reduction in cell viability after 24 hrs by CellTiter-Glo assay; format: functional, cell-based; summary of the method: as §1
HeLa [11] = test: Cell cycle arrest in human HeLa cells assessed as accumulation at G0/G1 phase at 4 uM after 72 hrs by propidium iodide staining based flow cytometric analysis (reference value: 76.4%); format: functional; summary of the method: as §2
Ca-Ski [12] = test: Cell cycle arrest in human CaSki cells assessed as accumulation at G0/G1 phase at 4 uM after 72 hrs by propidium iodide staining based flow cytometric analysis (reference value: 77.6%); format: functional
C-33-A [13] = test: Antiproliferative activity against human C33A cells assessed as reduction in cell viability after 72 hrs by CellTiter-Glo assay; format: functional, cell-based; summary of the method: as §1
HeLa [14] = test: Induction of apoptosis in human HeLa cells assessed as early apoptotic cells at 4 uM after 24 hrs by Annexin V-FITC/PI double staining based flow cytometric analysis (reference value: 6.3%); format: functional
SiHa [15] = test: Effect on total-Rb in human SiHa cells assessed decrease in Rb protein level at 2 to 4 uM after 48 hrs by Western blot analysis; format: ADME, cell-based
Summary of the method: (§4)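 Cells were seeded at 1 × 10^6 per 100 mm dish and treated next day with 2 or 4 μM for 48 h. They were trypsinised, PBS-washed and lysed in RIPA with protease inhibitors. Equal protein was run on SDS-PAGE and transferred to PVDF. Primary antibodies were used at 1:500, with BSA 3% for blocking and antibodies for CK2α, Rb and pRb, otherwise 5% milk in TBST. HRP secondary at 1:2000, chemiluminescence detection.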

[16] = target: Casein kinase II subunit alpha (Homo sapiens) (UniProt P68400); test: Inhibition of CK2alpha in human CaSki cells at 2 to 4 uM after 48 hrs by Western blot analysis; format: cell-based; settings: Ca-Ski; summary of the method: as §4
HeLa [17] = test: Cell cycle arrest in human HeLa cells assessed as accumulation at G2/M phase at 4 uM after 24 hrs by propidium iodide staining based flow cytometric analysis (reference value: 16.4%); format: functional; summary of the method: as §2
Ca-Ski [18] = test: Effect on total-Rb in human CaSki cells assessed decrease in Rb protein level at 2 to 4 uM after 48 hrs by Western blot analysis; format: ADME, cell-based; summary of the method: as §4
Ca-Ski [19] = test: Cell cycle arrest in human CaSki cells assessed as accumulation at G0/G1 phase at 4 uM after 24 hrs by propidium iodide staining based flow cytometric analysis (reference value: 56%); format: functional; summary of the method: as §2
C-33-A [20] = test: Induction of apoptosis in human C33A cells assessed as viable cells at 4 uM after 48 hrs by Annexin V-FITC/PI double staining based flow cytometric analysis (reference value: 82.8%); format: functional; settings: read-out: Activity
HeLa [21] = test: Cell cycle arrest in human HeLa cells assessed as accumulation at Sub G1 phase at 4 uM after 48 hrs by propidium iodide staining based flow cytometric analysis (reference value: 2.1%); format: functional; summary of the method: as §2
[22] = target: Casein kinase II subunit alpha (Homo sapiens) (UniProt P68400); test: Potency index, ratio for inhibition activity of apigenin to test compound for inhibition of CK2alpha in human CaSki cells after 48 hrs by Western blot analysis; format: cell-based; settings: Ca-Ski
Summary of the method: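 Cells plated at 1 × 10^6 per 100 mm dish and treated next day for 48 h with test compound (2 or 4 μM) or apigenin (10, 20 or 40 μM). RIPA lysates with protease inhibitors; equal protein loaded for SDS-PAGE, then PVDF transfer. Blocked in 5% milk/TBST (3% BSA for CK2α); anti-SIX1 or anti-CK2α 1:500, HRP secondary 1:2000; chemiluminescent detection.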

Ca-Ski [23] = test: Inhibition of colony formation in human CaSki cells at 2 to 4 uM afer 1 week by crystal violet staining based assay; format: functional, cell-based
Summary of the method: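 Cells were grown in DMEM with 10% FBS, seeded at 1 × 10^3 cells/ml in six-well plates, incubated overnight, then exposed to 2 or 4 μM at 37 °C under 5% CO2 for one week. Colonies were fixed with 4% paraformaldehyde, stained with 0.5% crystal violet and photographed.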

C-33-A [24] = test: Cell cycle arrest in human C33A cells assessed as accumulation at G2/M phase at 4 uM after 72 hrs by propidium iodide staining based flow cytometric analysis (reference value: 25.2%); format: functional; summary of the method: as §2
HeLa [25] = test: Induction of apoptosis in human HeLa cells assessed as apoptotic cells at 4 uM after 48 hrs by Annexin V-FITC/PI double staining based flow cytometric analysis (reference value: 19.3%); format: functional

Chain of Casein kinase II subunit alpha (Homo sapiens) (P68400 whole entry, looked up): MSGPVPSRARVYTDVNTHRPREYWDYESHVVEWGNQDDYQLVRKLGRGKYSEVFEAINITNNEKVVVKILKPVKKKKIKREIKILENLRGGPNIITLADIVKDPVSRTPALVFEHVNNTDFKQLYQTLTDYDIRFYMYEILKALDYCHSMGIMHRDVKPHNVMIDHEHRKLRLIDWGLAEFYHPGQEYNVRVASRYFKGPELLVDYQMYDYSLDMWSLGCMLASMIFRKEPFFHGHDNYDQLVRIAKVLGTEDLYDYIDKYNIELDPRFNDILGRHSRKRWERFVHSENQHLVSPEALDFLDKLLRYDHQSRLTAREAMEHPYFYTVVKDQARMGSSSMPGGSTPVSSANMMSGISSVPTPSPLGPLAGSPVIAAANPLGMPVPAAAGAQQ

`O[C@]12C=C(c3nccc4c3[nH]c3ccccc34)[C@@H]3CCN(CCCC/C=C\CC1)C[C@@]31C[C@@H]3/C=C\CCCCN3[C@H]12` [MANZAMINE A] showed an IC50 (Ca-Ski [1]) of 9.4 µM, an Activity (HeLa [2]) of 24.3% and an IC50 (SiHa [3]) of 9.9 µM. The “fold change (FC)” value (Ca-Ski [4]) was 1.5, the Activity (SiHa [5]) was 12.7% and the Activity (Ca-Ski [6]) was 16.9%. The Activity (SiHa [7]) was 8.2%, the Activity (SiHa [8]) was 4.2% and the Activity (SiHa [9]) was 27%. For the same compound, the IC50 (C-33-A [10]) was 5.2 µM, the Activity (HeLa [11]) was 49.1% and the Activity (Ca-Ski [12]) was 81.7%. The IC50 (C-33-A [13]) was 1600 nM, the Activity (HeLa [14]) was 10.5% and the Activity (SiHa [15]) was “Toxic”. For the same compound, the inhibition [16] was “Active”, the Activity (HeLa [17]) was 13.8% and the Activity (Ca-Ski [18]) was “Toxic”. For the same compound, the Activity (Ca-Ski [19]) was 77.6%, the viability at 4 µM (C-33-A [20]) was 63.6% and the Activity (HeLa [21]) was 5.1%. For the same compound, the Ratio [22] was 10, the inhibition (Ca-Ski [23]) was “Active” and the Activity (C-33-A [24]) was 19.3%. It also gave an Activity (HeLa [25]) of 75.9%.
